Values joined by “and” are separate entries in the source; they are usually repeats but may differ in a detail not shown here. Identical values can stand only once.
Columns and labels:
Fibroblast = assay: Multiplex assay against human fibroblast; type: toxicity, cell-based; settings: number of replicates 2
Method in brief: (§1)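 Imaging took place on a CQ1 microscope at 37°C and 5% CO2 once compound had been added to live cells stained at seeding with Hoechst33342, BioTracker Green Microtubule Cytoskeleton Dye, MitoTracker Red and Annexin V Alexa Fluor 680. CellPathfinder machine-learning gating classed cells as Hoechst high-intensity objects or normal cells, classed normal cells as having healthy, pyknosed or fragmented nuclei, and classed pyknosed cells as mitotic or apoptotic. Tubulin, mitochondrial-mass and membrane-permeability phenotypes are per cents of the healthy-nucleus cells.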

HEK-293T = assay: Multiplex assay against HEK293T; type: toxicity, cell-based; settings: human, number of replicates 2; method in brief: as §1
[1] = 24 h, 10 µM, compound concentration 10 uM
[2] = 48 h, 1 µM, compound concentration 1 uM
[3] = 48 h, 10 µM, compound concentration 10 uM
[4] = 12 h, 1 µM, compound concentration 1 uM
[5] = 12 h, 10 µM, compound concentration 10 uM
[6] = 24 h, 1 µM, compound concentration 1 uM

N[C@@H]1c2cccnc2[C@H](OC(=O)N2CCC(n3c(=O)[nH]c4ncccc43)CC2)CC[C@H]1c1cccc(F)c1F [RIMEGEPANT]
Population Hoechst High Intensity Objects (%) (Fibroblast; [1]): 0%
Population Membrane Permeable-Phenotype (%) (Fibroblast; [1]): 7% and 6%
Population Mitochondria Different-Phenotype (%) (Fibroblast; [1]): 3% and 5%
Population Mitotic Cells (%) (Fibroblast; [1]): 52% and 35%
Population Normal (%) (Fibroblast; [1]): 100% and 99%
Population Pyknosed Nuclei (%) (Fibroblast; [1]): 9% and 7%
Population Tubulin-Different-Phenotype (%) (Fibroblast; [1]): 50% and 36%
Total Cell Count (Fibroblast; [1]): 199 and 236
Population Apoptotic (%) (Fibroblast; [2]): 65% and 48%
Population Fragmented Nuclei (%) (Fibroblast; [2]): 8% and 21%
Population Healthy Nuclei (%) (Fibroblast; [2]): 75% and 65%
Population Hoechst High Intensity Objects (%) (Fibroblast; [2]): 0% and 1%
Population Membrane Permeable-Phenotype (%) (Fibroblast; [2]): 4% and 2%
Population Mitochondria Different-Phenotype (%) (Fibroblast; [2]): 1%
Population Mitotic Cells (%) (Fibroblast; [2]): 35% and 51%
Population Normal (%) (Fibroblast; [2]): 100% and 98%
Population Pyknosed Nuclei (%) (Fibroblast; [2]): 16% and 12%
Population Tubulin-Different-Phenotype (%) (Fibroblast; [2]): 6% and 10%
Total Cell Count (Fibroblast; [2]): 125 and 227
Population Apoptotic (%) (Fibroblast; [3]): 77% and 47%
Population Fragmented Nuclei (%) (Fibroblast; [3]): 14% and 13%
Population Healthy Nuclei (%) (Fibroblast; [3]): 81% and 78%
Population Hoechst High Intensity Objects (%) (Fibroblast; [3]): 0%
Population Membrane Permeable-Phenotype (%) (Fibroblast; [3]): 1% and 5%
Population Mitochondria Different-Phenotype (%) (Fibroblast; [3]): 1% and 0%
Population Mitotic Cells (%) (Fibroblast; [3]): 22% and 52%
Population Normal (%) (Fibroblast; [3]): 99% and 100%
Population Pyknosed Nuclei (%) (Fibroblast; [3]): 4% and 7%
Population Tubulin-Different-Phenotype (%) (Fibroblast; [3]): 37% and 16%
Total Cell Count (Fibroblast; [3]): 205 and 225
Population Apoptotic (%) (HEK-293T; [4]): 64% and 44%
Population Fragmented Nuclei (%) (HEK-293T; [4]): 4% and 5%
Population Healthy Nuclei (%) (HEK-293T; [4]): 78% and 83%
Population Hoechst High Intensity Objects (%) (HEK-293T; [4]): 14% and 10%
Population Membrane Permeable-Phenotype (%) (HEK-293T; [4]): 3% and 1%
Population Mitochondria Different-Phenotype (%) (HEK-293T; [4]): 18% and 17%
Population Mitotic Cells (%) (HEK-293T; [4]): 35% and 55%
Population Normal (%) (HEK-293T; [4]): 85% and 89%
Population Pyknosed Nuclei (%) (HEK-293T; [4]): 17% and 10%
Population Tubulin-Different-Phenotype (%) (HEK-293T; [4]): 47%
Total Cell Count (HEK-293T; [4]): 573 and 694
Population Apoptotic (%) (HEK-293T; [5]): 40% and 46%
Population Fragmented Nuclei (%) (HEK-293T; [5]): 4%
Population Healthy Nuclei (%) (HEK-293T; [5]): 83% and 84%
Population Hoechst High Intensity Objects (%) (HEK-293T; [5]): 5% and 6%
Population Membrane Permeable-Phenotype (%) (HEK-293T; [5]): 1% and 4%
Population Mitochondria Different-Phenotype (%) (HEK-293T; [5]): 49% and 18%
Population Mitotic Cells (%) (HEK-293T; [5]): 60% and 53%
Population Normal (%) (HEK-293T; [5]): 94% and 93%
Population Pyknosed Nuclei (%) (HEK-293T; [5]): 12% and 11%
Population Tubulin-Different-Phenotype (%) (HEK-293T; [5]): 98% and 82%
Total Cell Count (HEK-293T; [5]): 526 and 617
Population Apoptotic (%) (HEK-293T; [6]): 56% and 37%
Population Fragmented Nuclei (%) (HEK-293T; [6]): 7% and 6%
Population Healthy Nuclei (%) (HEK-293T; [6]): 75% and 85%
Population Hoechst High Intensity Objects (%) (HEK-293T; [6]): 11% and 8%
Population Membrane Permeable-Phenotype (%) (HEK-293T; [6]): 0% and 1%
Population Mitochondria Different-Phenotype (%) (HEK-293T; [6]): 5% and 4%
Population Mitotic Cells (%) (HEK-293T; [6]): 43% and 62%
Population Normal (%) (HEK-293T; [6]): 88% and 91%
Population Pyknosed Nuclei (%) (HEK-293T; [6]): 17% and 7%
Population Tubulin-Different-Phenotype (%) (HEK-293T; [6]): 18% and 20%
Total Cell Count (HEK-293T; [6]): 820 and 1035
Population Apoptotic (%) (HEK-293T; [1]): 48% and 36%
Population Fragmented Nuclei (%) (HEK-293T; [1]): 9% and 8%
Population Healthy Nuclei (%) (HEK-293T; [1]): 84% and 83%
Population Hoechst High Intensity Objects (%) (HEK-293T; [1]): 8%
Population Membrane Permeable-Phenotype (%) (HEK-293T; [1]): 5% and 2%
Population Mitotic Cells (%) (HEK-293T; [1]): 51% and 63%
Population Normal (%) (HEK-293T; [1]): 91%
Population Pyknosed Nuclei (%) (HEK-293T; [1]): 6% and 7%
Population Tubulin-Different-Phenotype (%) (HEK-293T; [1]): 91% and 67%
Total Cell Count (HEK-293T; [1]): 709 and 978
Population Apoptotic (%) (HEK-293T; [2]): 26% and 9%
Population Fragmented Nuclei (%) (HEK-293T; [2]): 12% and 16%
Population Healthy Nuclei (%) (HEK-293T; [2]): 82% and 80%
Population Hoechst High Intensity Objects (%) (HEK-293T; [2]): 7% and 8%
Population Membrane Permeable-Phenotype (%) (HEK-293T; [2]): 4% and 5%
Population Mitochondria Different-Phenotype (%) (HEK-293T; [2]): 0%
Population Mitotic Cells (%) (HEK-293T; [2]): 73% and 90%
Population Normal (%) (HEK-293T; [2]): 92% and 91%
Population Pyknosed Nuclei (%) (HEK-293T; [2]): 4% and 2%
Population Tubulin-Different-Phenotype (%) (HEK-293T; [2]): 7% and 8%
Total Cell Count (HEK-293T; [2]): 2054 and 2768
Population Apoptotic (%) (HEK-293T; [3]): 34% and 14%
Population Fragmented Nuclei (%) (HEK-293T; [3]): 14%
Population Healthy Nuclei (%) (HEK-293T; [3]): 82%
Population Hoechst High Intensity Objects (%) (HEK-293T; [3]): 8% and 10%
Population Membrane Permeable-Phenotype (%) (HEK-293T; [3]): 6%
Population Mitochondria Different-Phenotype (%) (HEK-293T; [3]): 9% and 1%
Population Mitotic Cells (%) (HEK-293T; [3]): 65% and 85%
Population Normal (%) (HEK-293T; [3]): 91% and 89%
Population Pyknosed Nuclei (%) (HEK-293T; [3]): 2% and 3%
Population Tubulin-Different-Phenotype (%) (HEK-293T; [3]): 83% and 44%
Total Cell Count (HEK-293T; [3]): 1243 and 2004
